Measurements from ChEMBL document CHEMBL2429843 (J Med Chem, 2013).

How the values were obtained:
[1] = Selectivity ratio for Escherichia coli TrmD over human SET7/9
[2] = Selectivity ratio for Escherichia coli TrmD over human PRMT1
[3] = target: T1, Histone-lysine N-methyltransferase SETD7 (Homo sapiens) (UniProt Q8WTS6); assay: Inhibition of human SET7/9 at 20 uM relative to control
T1 sequence (whole entry): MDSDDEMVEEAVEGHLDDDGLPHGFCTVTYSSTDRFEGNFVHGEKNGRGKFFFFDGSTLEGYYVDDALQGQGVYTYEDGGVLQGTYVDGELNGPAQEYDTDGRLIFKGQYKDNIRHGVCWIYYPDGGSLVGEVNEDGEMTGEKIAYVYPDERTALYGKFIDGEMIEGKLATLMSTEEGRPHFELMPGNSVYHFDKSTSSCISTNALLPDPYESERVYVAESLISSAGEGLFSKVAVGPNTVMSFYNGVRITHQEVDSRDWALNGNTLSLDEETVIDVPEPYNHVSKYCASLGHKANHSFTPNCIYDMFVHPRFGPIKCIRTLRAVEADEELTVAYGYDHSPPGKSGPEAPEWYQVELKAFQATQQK

[4] = target: Protein arginine N-methyltransferase 1 (Homo sapiens) (UniProt Q99873); assay: Inhibition of human PRMT1 at 20 uM relative to control
Chain of Protein arginine N-methyltransferase 1 (Homo sapiens) (Q99873 whole entry, looked up): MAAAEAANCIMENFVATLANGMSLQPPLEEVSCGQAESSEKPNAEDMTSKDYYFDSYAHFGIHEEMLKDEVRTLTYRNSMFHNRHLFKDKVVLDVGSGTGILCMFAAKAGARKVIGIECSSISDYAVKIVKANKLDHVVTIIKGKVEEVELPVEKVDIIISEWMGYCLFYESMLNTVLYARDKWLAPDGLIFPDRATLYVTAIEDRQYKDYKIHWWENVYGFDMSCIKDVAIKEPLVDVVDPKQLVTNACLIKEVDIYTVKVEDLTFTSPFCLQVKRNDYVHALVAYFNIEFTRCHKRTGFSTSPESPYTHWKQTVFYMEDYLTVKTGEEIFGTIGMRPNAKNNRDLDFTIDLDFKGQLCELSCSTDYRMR

Haemophilus influenzae = assay: Antibacterial activity against recombinant Haemophilus influenzae harboring acrB::cap mutant assessed as growth inhibition by broth microdilution method; format: functional
[5] = Inhibition of Haemophilus influenzae TrmD using S-[methyl-3H] adenosyl-L-methionine as substrate assessed as leucine-tRNA methylation after 1 hr by scintillation proximity assay
Procedure, shortened: (§1)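 Radiometric SPA: TrmD in 50 mM HEPES pH 7.5 with 5 mM MgCl2 (E. coli and K. pneumoniae 10 nM, S. aureus 10 nM, P. aeruginosa 5 nM, H. influenzae 4 nM in enzyme reagent), mixed 1:1 with a reagent of 0.05 μM [3H]SAM, 2 μM unlabelled SAM and 2 μM synthetic E. coli leucine-tRNA. Compounds are 2-fold serial DMSO dilutions. Incubation is 1 h at room temperature.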

[6] = Inhibition of Staphylococcus aureus TrmD using S-[methyl-3H] adenosyl-L-methionine as substrate assessed as leucine-tRNA methylation after 1 hr by scintillation proximity assay; procedure, shortened: as §1
[7] = Inhibition of Escherichia coli TrmD using S-[methyl-3H] adenosyl-L-methionine as substrate assessed as leucine-tRNA methylation after 1 hr by scintillation proximity assay; procedure, shortened: as §1

Compound: O=C(NCc1ccc(CN2CCC(O)C2)cc1)c1csc2nc[nH]c(=O)c12 (stereo not drawn)
- Selectivity ratio [1]: 50
- Selectivity ratio [2]: 50
- inhibition [3]: < 10%
- inhibition [4]: < 10%
- MIC (Haemophilus influenzae): 3.1 µM
- IC50 [5]: 370 nM
- IC50 [6]: 4400 nM
- IC50 [7]: 420 nM
